Read-outs that look alike come from different tables or passages of the source.
What was measured:
KACh channel [1] = biological target: T1, KACh channel (Rattus norvegicus, UniProt P48548+P63251); assay type: cell-based; conditions: for inhibition of ATP-dependent gating, extracellular application: 5 μM in the pipette solution (extracellular), after 5 min, n = 4 each; for Hill coefficient of inhibition: ATP-modified KACh channels, inside-out
T1 sequence (P63251 1-501): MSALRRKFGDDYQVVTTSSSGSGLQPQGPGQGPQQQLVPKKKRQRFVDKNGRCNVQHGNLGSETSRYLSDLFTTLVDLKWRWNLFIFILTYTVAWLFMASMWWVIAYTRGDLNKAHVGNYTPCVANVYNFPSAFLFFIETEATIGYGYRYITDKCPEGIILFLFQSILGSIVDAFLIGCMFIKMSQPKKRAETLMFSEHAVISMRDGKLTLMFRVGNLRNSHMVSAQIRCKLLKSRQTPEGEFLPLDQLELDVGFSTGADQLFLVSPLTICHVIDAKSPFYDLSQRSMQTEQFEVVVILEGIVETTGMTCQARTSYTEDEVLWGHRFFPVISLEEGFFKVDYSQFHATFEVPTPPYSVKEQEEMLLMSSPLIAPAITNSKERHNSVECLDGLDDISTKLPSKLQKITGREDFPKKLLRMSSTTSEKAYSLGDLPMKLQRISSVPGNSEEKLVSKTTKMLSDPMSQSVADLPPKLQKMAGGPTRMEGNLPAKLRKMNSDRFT
T1 sequence (P48548 1-419): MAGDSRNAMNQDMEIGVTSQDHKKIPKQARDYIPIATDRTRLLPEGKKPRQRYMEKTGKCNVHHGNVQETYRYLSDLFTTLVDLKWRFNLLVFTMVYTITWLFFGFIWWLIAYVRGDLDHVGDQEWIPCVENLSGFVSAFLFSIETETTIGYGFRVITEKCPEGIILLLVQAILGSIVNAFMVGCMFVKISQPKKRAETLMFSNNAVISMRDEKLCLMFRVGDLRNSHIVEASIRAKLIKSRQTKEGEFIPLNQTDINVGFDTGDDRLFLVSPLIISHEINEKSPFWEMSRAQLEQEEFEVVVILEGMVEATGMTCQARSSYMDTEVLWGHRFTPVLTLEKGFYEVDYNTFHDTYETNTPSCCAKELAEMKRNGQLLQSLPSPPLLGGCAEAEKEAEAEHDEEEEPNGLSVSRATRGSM

KACh channel [2] = biological target: T1, KACh channel; assay type: cell-based; conditions: 2 μM fatty acid applied with 30 μM PIP2
[3] = biological target: T2, KACh channels in hippocampal pyramidal neurons (Rattus norvegicus, UniProt P48550+P63251); test: ATP-dependent gating of KACh channel in hippocampal neurons, 5-HT as agonist; assay type: cell-based; conditions: 2 μM with 100 μM GTP and 4 mM ATP, 10 μM 5-HT in pipette
T2 sequence (P63251 1-501): T1 sequence (P63251 1-501)
T2 sequence (P48550 1-425): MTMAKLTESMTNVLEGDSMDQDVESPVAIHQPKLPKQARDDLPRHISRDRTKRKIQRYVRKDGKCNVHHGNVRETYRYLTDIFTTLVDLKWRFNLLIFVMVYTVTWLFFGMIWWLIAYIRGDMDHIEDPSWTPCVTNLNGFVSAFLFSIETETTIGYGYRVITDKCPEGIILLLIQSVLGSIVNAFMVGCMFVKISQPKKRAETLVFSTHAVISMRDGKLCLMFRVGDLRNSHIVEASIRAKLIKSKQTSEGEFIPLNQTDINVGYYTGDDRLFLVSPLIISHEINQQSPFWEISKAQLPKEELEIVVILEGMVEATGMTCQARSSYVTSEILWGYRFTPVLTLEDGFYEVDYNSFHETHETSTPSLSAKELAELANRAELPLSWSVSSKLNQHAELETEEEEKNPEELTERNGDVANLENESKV
Procedure, shortened: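 Pyramidal neurons from the CA3 region of adult rat hippocampus. Slices ~500 μm thick were digested in 0.33 mg/ml trypsin at 30°C, then in DNase I, triturated, and settled onto coverslips. Inside-out patches were activated by 100 μM GTP, then 4 mM ATP was added. Open states were assessed from duration histograms and kinetic-scheme fits with one or two open states.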

KACh channel [4] = biological target: T1, KACh channel; test: βγ-activated KACh channels, atrial inside-out patches; assay type: cell-based
Procedure, shortened: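 Atrial inside-out patches at −60 mV in 140 mM KCl, pH 7.2, 24–26°C. Channels were activated by purified bovine βγ subunit applied to the cytoplasmic face. Linoleic or arachidonic acid (2 μM, sonicated into bath solution) was applied first, then 4 mM ATP was added. nPo was compared before and after ATP.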

K1 channel = test: ATP-activated background K1 channel, atrial inside-out patches; assay type: cell-based, rat
KATP channel = KATP channel (Rattus norvegicus, UniProt P70673); test: KATP channel, inside-out patches from adult rat ventricular cells; assay type: cell-based
Procedure, shortened: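 KATP channels that appeared on forming inside-out patches were tested with 5 μM arachidonic acid on the cytoplasmic side. In some patches channels were first allowed to run down, then briefly exposed to 3 mM ATP to reactivate them before fatty acid was applied. Recordings were at 24–26°C; 2 μM was also tested (n = 3).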

GIRK1/4 = test: ATP-dependent gating of GIRK1/4 expressed in Xenopus oocytes, βγ-activated; assay type: cell-based; conditions: βγ 50 nM
Procedure, shortened: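 Xenopus oocytes injected with GIRK1 and GIRK4 cRNA (~0.5 ng/nl) and kept ~2 d at 19°C in Barth's solution. Vitelline membrane was removed before patching. Inside-out patches in 140 mM KCl, pH 7.2. Channel activity and open-time kinetics were assessed with ATP and fatty acid on the cytoplasmic side.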

[5] = K 1/2 (effect on ATP-dependent gating of KACh channel), atrial inside-out patches, 100 μM GTP and 4 mM ATP, lipid 0.1, 1, 3, 10 and 30 μM, n = 3 each

KATP channel, sequence (P70673 whole entry): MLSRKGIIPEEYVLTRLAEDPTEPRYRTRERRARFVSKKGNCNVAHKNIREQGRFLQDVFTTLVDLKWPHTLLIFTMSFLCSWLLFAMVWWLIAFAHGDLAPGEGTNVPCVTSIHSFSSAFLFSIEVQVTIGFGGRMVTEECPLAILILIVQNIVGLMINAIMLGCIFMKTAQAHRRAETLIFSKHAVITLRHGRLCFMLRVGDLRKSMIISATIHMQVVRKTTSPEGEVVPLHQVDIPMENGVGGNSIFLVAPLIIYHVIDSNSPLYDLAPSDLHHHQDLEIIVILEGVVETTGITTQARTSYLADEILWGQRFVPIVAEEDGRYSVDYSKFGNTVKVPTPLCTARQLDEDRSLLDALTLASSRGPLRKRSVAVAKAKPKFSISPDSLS
KATP channel, sequence (Q63563 whole entry partner): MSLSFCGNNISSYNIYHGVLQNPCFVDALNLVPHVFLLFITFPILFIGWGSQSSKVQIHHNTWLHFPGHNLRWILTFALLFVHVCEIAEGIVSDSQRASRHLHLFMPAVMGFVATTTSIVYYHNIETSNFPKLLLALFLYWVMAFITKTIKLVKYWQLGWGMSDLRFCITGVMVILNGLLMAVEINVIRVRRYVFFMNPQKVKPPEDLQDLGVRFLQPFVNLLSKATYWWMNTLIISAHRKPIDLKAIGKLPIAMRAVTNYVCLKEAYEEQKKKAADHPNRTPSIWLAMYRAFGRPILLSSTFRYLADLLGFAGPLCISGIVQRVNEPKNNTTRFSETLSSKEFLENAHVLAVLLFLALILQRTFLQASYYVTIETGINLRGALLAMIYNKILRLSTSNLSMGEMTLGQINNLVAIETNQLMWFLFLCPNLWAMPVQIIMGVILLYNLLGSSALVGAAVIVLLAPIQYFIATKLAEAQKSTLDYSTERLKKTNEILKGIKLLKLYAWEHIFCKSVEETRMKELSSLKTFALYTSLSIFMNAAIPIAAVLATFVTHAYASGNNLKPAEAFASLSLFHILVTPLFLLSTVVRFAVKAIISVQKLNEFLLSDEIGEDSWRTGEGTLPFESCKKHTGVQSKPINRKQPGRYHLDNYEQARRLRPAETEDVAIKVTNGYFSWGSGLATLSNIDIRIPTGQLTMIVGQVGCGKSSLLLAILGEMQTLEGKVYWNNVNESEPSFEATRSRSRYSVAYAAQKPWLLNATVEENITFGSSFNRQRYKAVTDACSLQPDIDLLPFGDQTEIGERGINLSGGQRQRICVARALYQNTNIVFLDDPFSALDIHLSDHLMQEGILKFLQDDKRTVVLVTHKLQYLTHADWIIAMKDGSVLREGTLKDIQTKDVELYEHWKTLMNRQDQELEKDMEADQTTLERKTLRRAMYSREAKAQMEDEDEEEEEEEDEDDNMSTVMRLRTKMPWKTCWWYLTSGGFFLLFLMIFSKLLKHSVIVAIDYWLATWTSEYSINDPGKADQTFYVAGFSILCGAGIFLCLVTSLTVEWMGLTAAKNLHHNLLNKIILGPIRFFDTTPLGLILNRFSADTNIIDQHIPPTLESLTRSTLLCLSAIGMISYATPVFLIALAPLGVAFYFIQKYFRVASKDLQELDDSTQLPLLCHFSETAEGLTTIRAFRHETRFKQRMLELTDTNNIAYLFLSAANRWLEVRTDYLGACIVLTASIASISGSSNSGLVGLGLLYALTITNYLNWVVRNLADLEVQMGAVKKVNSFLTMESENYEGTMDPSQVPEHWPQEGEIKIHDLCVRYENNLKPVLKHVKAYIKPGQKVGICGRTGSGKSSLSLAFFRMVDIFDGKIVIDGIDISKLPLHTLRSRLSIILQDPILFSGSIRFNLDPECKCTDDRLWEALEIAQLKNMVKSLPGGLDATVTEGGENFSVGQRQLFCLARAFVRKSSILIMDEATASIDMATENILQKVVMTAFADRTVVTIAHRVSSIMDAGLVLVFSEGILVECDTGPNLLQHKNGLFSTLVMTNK

Row | Structure (SMILES) | inhibition of ATP-dependent gating, extracellular application (KACh channel [1]) | Hill coefficient of inhibition (KACh channel [1]) | IC50 (KACh channel [1]; [5]) | IC50 (KACh channel [1]; K 1/2 for inhibition, pipette solution 70 mM K+, n = 3) | IC50 (KACh channel [1]; K 1/2 for inhibition, pipette solution 140 mM K+, n = 3) | IC50 (KACh channel [1]; K 1/2 for inhibition, pipette solution 210 mM K+, n = 3) | effect on PIP2-dependent gating of KACh channel (KACh channel [2]) | open time constant (one open state) [3] | increase in channel activity on further addition of 4 mM ATP (KACh channel [4]; βγ-activated channels exposed to 2 μM fatty acid first, n = 5) | influence on K1 channel kinetics (K1 channel; linoleic acid 2 μM (n = 3), cytosolic fraction 5 mg protein/ml (n = 2), lipid fraction (n = 2)) | inhibition of KATP channel activity (KATP channel; 5 μM, during channel rundown) | KACh open time constant after fatty acid (KACh channel [1]; 2 μM AA with GTP and 4 mM ATP, atrial patch also containing K1 channel) | voltage dependence of the effect (KACh channel [1]; channel activity at different membrane potentials (Fig. 10 B)) | effect on ATP-induced changes in GIRK1/4 channel kinetics (GIRK1/4) | IC50 (KACh channel [4]) | effect on K1 channel (K1 channel; 2 or 5 μM AA, ATP-activated, n = 3 each, listed as AA) | KATP channel inhibition in the presence of PIP2 (KATP channel; 5 μM AA with PIP2 present, listed as AA) | inhibition of KATP channels reactivated by ATP after rundown (KATP channel; brief exposure to 3 mM ATP, n = 4, listed as AA) | inhibition at 2 µM (KATP channel; read-out: inhibition of KATP channel activity)
1 | CCCCC/C=C\C/C=C\CCCCCCCC(=O)O [Linoleic acid [18:2 (n-6)], Linoleic acid] | did not inhibit | ~2 | 1200 ± 200 nM | 1600 ± 400 nM | 1500 ± 300 nM | 1700 ± 400 nM | inhibited | 1.0 ± 0.1 ms | 1.3 ± 0.1 fold | failed to significantly influence | near maximal inhibition |  |  |  |  |  |  |  | 
2 | CCCCC/C=C\C/C=C\C/C=C\C/C=C\CCCC(=O)O [Arachidonic acid [20:4 (n-6)], Arachidonic acid] | did not inhibit | ~2 | 1700 ± 200 nM |  |  |  |  |  |  |  |  | 1.0 ± 0.1 ms | voltage-insensitive | blocked | 1500 nM | no effect | ineffective | quick inhibition | 62 ± 12%

From publication PMC2217204 (The Journal of General Physiology, 2000)
